Key:
[1] = tested on: NB-4; assay: Antiproliferative activity against human NB4 cells assessed as cell growth inhibition at 10 uM incubated for 48 hrs by CCK8 assay relative to control; assay type: functional; conditions: read-out: GI
Outline: (§1)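 Single-concentration screen of six cancer cell lines. Cells were exposed to 10 μM compound and growth was measured by CCK-8 assay. Results are reported as inhibition rate at 10 μM.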

[2] = tested on: MOLM-13; assay: Antiproliferative activity against human MOLM-13 cells assessed as cell growth inhibition at 10 uM incubated for 48 hrs by CCK8 assay relative to control; assay type: functional; conditions: read-out: GI; outline: as §1
[3] = tested on: JeKo-1; assay: Antiproliferative activity against human JeKo-1 cells assessed as cell growth inhibition at 10 uM incubated for 48 hrs by CCK8 assay relative to control; assay type: functional; conditions: read-out: GI; outline: as §1
[4] = tested on: A549; assay: Antiproliferative activity against human A549 cells assessed as cell growth inhibition at 10 uM incubated for 48 hrs by CCK8 assay relative to control; assay type: functional; conditions: read-out: GI; outline: as §1
[5] = tested on: HeLa; assay: Antiproliferative activity against human HeLa cells assessed as cell growth inhibition at 10 uM incubated for 48 hrs by CCK8 assay relative to control; assay type: functional; conditions: read-out: GI; outline: as §1
[6] = tested on: U-251; assay: Antiproliferative activity against human U-251 cells assessed as cell growth inhibition at 10 uM incubated for 48 hrs by CCK8 assay relative to control; assay type: functional; conditions: read-out: GI; outline: as §1
[7] = tested on: MOLM-13; assay: Antiproliferative activity against human MOLM-13 cells assessed as inhibition of cell growth incubated for 48 hrs by CCK8 assay; assay type: functional, cell-based; conditions: MOLM-13, 48 h
Outline: (§2)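 CCK-8 growth-inhibition assay in the malignant haematological lines MOLM-13, NB4 and Jeko-1 and in normal PBMC. Cells were treated across a range of doses and IC50 taken as the half-maximal growth-inhibitory concentration. Data are mean ± SD of triplicate samples, and experiments were repeated at least three times.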

[8] = tested on: NB-4; assay: Antiproliferative activity against human NB4 cells assessed as inhibition of cell growth incubated for 48 hrs by CCK8 assay; assay type: functional, cell-based; conditions: NB-4, 48 h; outline: as §2
[9] = tested on: JeKo-1; assay: Antiproliferative activity against human JeKo-1 cells assessed as inhibition of cell growth incubated for 48 hrs by CCK8 assay; assay type: functional, cell-based; conditions: JeKo-1, 48 h; outline: as §2
[10] = tested on: PBMC; assay: Cytotoxicity against human PBMC assessed as reduction in cell viability incubated for 48 hrs by CCK8 assay; assay type: toxicity, cell-based; outline: as §2
[11] = tested on: MOLM-13; assay: Cell cycle arrest in human MOLM-13 cells assessed as accumulation of G0/G1 phase cells at 2.5 uM incubated for 24 hrs by RNase A/PI staining based flow cytometry analysis (reference value: 38.14%); assay type: functional
[12] = tested on: MOLM-13; assay: Cell cycle arrest in human MOLM-13 cells assessed as accumulation of G2/M phase cells at 2.5 uM incubated for 24 hrs by RNase A/PI staining based flow cytometry analysis (reference value: 11.74%); assay type: functional
[13] = tested on: MOLM-13; assay: Cell cycle arrest in human MOLM-13 cells assessed as accumulation of S phase cells at 2.5 uM incubated for 24 hrs by RNase A/PI staining based flow cytometry analysis (reference value: 50.12%); assay type: functional
[14] = tested on: MOLM-13; assay: Cell cycle arrest in human MOLM-13 cells assessed as accumulation of G0/G1 phase cells at 5 uM incubated for 24 hrs by RNase A/PI staining based flow cytometry analysis (reference value: 38.14%); assay type: functional
[15] = tested on: MOLM-13; assay: Cell cycle arrest in human MOLM-13 cells assessed as accumulation of G2/M phase cells at 5 uM incubated for 24 hrs by RNase A/PI staining based flow cytometry analysis (reference value: 11.74%); assay type: functional
[16] = tested on: MOLM-13; assay: Cell cycle arrest in human MOLM-13 cells assessed as accumulation of S phase cells at 5 uM incubated for 24 hrs by RNase A/PI staining based flow cytometry analysis (reference value: 50.12%); assay type: functional
[17] = tested on: MOLM-13; assay: Cell cycle arrest in human MOLM-13 cells assessed as accumulation of G0/G1 phase cells at 10 uM incubated for 24 hrs by RNase A/PI staining based flow cytometry analysis (reference value: 38.14%); assay type: functional
[18] = tested on: MOLM-13; assay: Cell cycle arrest in human MOLM-13 cells assessed as accumulation of G2/M phase cells at 10 uM incubated for 24 hrs by RNase A/PI staining based flow cytometry analysis (reference value: 11.74%); assay type: functional
[19] = tested on: MOLM-13; assay: Cell cycle arrest in human MOLM-13 cells assessed as accumulation of S phase cells at 10 uM incubated for 24 hrs by RNase A/PI staining based flow cytometry analysis (reference value: 50.12%); assay type: functional
[20] = tested on: MOLM-13; assay: Induction of apoptosis in human MOLM-13 cells assessed as viable cells at 2.5 uM incubated for 48 hrs by Annexin V-FITC/PI staining based flow cytometric analysis (reference value: 92.24%); assay type: functional; conditions: read-out: Activity
[21] = tested on: MOLM-13; assay: Induction of apoptosis in human MOLM-13 cells assessed as early apoptotic cells at 2.5 uM incubated for 48 hrs by Annexin V-FITC/PI staining based flow cytometric analysis (reference value: 4.10%); assay type: functional
[22] = tested on: MOLM-13; assay: Induction of apoptosis in human MOLM-13 cells assessed as late apoptotic cells at 2.5 uM incubated for 48 hrs by Annexin V-FITC/PI staining based flow cytometric analysis (reference value: 3.17%); assay type: functional
[23] = tested on: MOLM-13; assay: Induction of apoptosis in human MOLM-13 cells assessed as necrotic cells at 2.5 uM incubated for 48 hrs by Annexin V-FITC/PI staining based flow cytometric analysis (reference value: 0.48%); assay type: functional
[24] = tested on: MOLM-13; assay: Induction of apoptosis in human MOLM-13 cells assessed as viable cells at 5 uM incubated for 48 hrs by Annexin V-FITC/PI staining based flow cytometric analysis (reference value: 92.24%); assay type: functional; conditions: read-out: Activity
[25] = tested on: MOLM-13; assay: Induction of apoptosis in human MOLM-13 cells assessed as early apoptotic cells at 5 uM incubated for 48 hrs by Annexin V-FITC/PI staining based flow cytometric analysis (reference value: 4.10%); assay type: functional
[26] = tested on: MOLM-13; assay: Induction of apoptosis in human MOLM-13 cells assessed as late apoptotic cells at 5 uM incubated for 48 hrs by Annexin V-FITC/PI staining based flow cytometric analysis (reference value: 3.17%); assay type: functional
[27] = tested on: MOLM-13; assay: Induction of apoptosis in human MOLM-13 cells assessed as necrotic cells at 5 uM incubated for 48 hrs by Annexin V-FITC/PI staining based flow cytometric analysis (reference value: 0.48%); assay type: functional
[28] = tested on: MOLM-13; assay: Induction of apoptosis in human MOLM-13 cells assessed as viable cells at 10 uM incubated for 48 hrs by Annexin V-FITC/PI staining based flow cytometric analysis (reference value: 92.24%); assay type: functional; conditions: read-out: Activity
[29] = tested on: MOLM-13; assay: Induction of apoptosis in human MOLM-13 cells assessed as early apoptotic cells at 10 uM incubated for 48 hrs by Annexin V-FITC/PI staining based flow cytometric analysis (reference value: 4.10%); assay type: functional
[30] = tested on: MOLM-13; assay: Induction of apoptosis in human MOLM-13 cells assessed as late apoptotic cells at 10 uM incubated for 48 hrs by Annexin V-FITC/PI staining based flow cytometric analysis (reference value: 3.17%); assay type: functional
[31] = tested on: MOLM-13; assay: Induction of apoptosis in human MOLM-13 cells assessed as necrotic cells at 10 uM incubated for 48 hrs by Annexin V-FITC/PI staining based flow cytometric analysis (reference value: 0.48%); assay type: functional

## COc1ccc2c(c1OC)C(=O)O[C@@H]2[C@H]1c2c(c(C3CCN(C(=O)OC(C)(C)C)CC3)c3c(c2OC)OCO3)CCN1C(=O)OC(C)(C)C
[1]
  inhibition of growth at 10 µM: 21.2%
[2]
  inhibition of growth at 10 µM: 62.9%
[3]
  inhibition of growth at 10 µM: 22.3%
[4]
  inhibition of growth at 10 µM: 14.7%
[5]
  inhibition of growth at 10 µM: 17.5%
[6]
  inhibition of growth at 10 µM: < 5%

## COc1ccc2c(c1OC)C(=O)O[C@@H]2[C@H]1c2c(c(CC3CN(C(=O)OCc4ccccc4)C3)c3c(c2OC)OCO3)CCN1C(=O)OC(C)(C)C
[7]
  IC50: 3.12 µM
[8]
  IC50: 5.25 µM
[9]
  IC50: 3.39 µM
[1]
  inhibition of growth at 10 µM: 60.5%
[2]
  inhibition of growth at 10 µM: 79.8%
[3]
  inhibition of growth at 10 µM: 74.3%
[4]
  inhibition of growth at 10 µM: 57%
[5]
  inhibition of growth at 10 µM: 62.7%
[6]
  inhibition of growth at 10 µM: 37.1%
[10]
  Activity: Non-Toxic
[11]
  Activity: 36.94%
[12]
  Activity: 16.36%
[13]
  Activity: 46.7%
[14]
  Activity: 16.37%
[15]
  Activity: 9.96%
[16]
  Activity: 73.67%
[17]
  Activity: 12.45%
[18]
  Activity: 5.11%
[19]
  Activity: 82.44%
[20]
  viability at 2.5 µM: 90.1%
[21]
  Activity: 5.01%
[22]
  Activity: 4.35%
[23]
  Activity: 0.52%
[24]
  viability at 5 µM: 62%
[25]
  Activity: 16.95%
[26]
  Activity: 18.62%
[27]
  Activity: 2.41%
[28]
  viability at 10 µM: 53.5%
[29]
  Activity: 19.67%
[30]
  Activity: 23.68%
[31]
  Activity: 3.2%

## COc1ccc2c(c1OC)C(=O)O[C@@H]2[C@@H]1NCCc2c(CC3CN(C(=O)OCc4ccccc4)C3)c3c(c(OC)c21)OCO3
[7]
  IC50: 7.78 µM
[8]
  IC50: 13.2 µM
[9]
  IC50: 7.57 µM

## COc1ccc2c(c1OC)C(=O)O[C@@H]2[C@H]1c2c(c(CC3CCN(C(=O)OC(C)(C)C)CC3)c3c(c2OC)OCO3)CCN1C(=O)OC(C)(C)C
[1]
  inhibition of growth at 10 µM: 37.3%
[2]
  inhibition of growth at 10 µM: 58.1%
[3]
  inhibition of growth at 10 µM: 22.7%
[4]
  inhibition of growth at 10 µM: < 5%
[5]
  inhibition of growth at 10 µM: < 5%
[6]
  inhibition of growth at 10 µM: < 5%

## COc1ccc2c(c1OC)C(=O)O[C@@H]2[C@H]1c2c(c(CC[Si](C)(C)C)c3c(c2OC)OCO3)CCN1C(=O)OC(C)(C)C
[1]
  inhibition of growth at 10 µM: 21.9%
[2]
  inhibition of growth at 10 µM: 46.9%
[3]
  inhibition of growth at 10 µM: < 5%
[4]
  inhibition of growth at 10 µM: < 5%
[5]
  inhibition of growth at 10 µM: < 5%
[6]
  inhibition of growth at 10 µM: < 5%

## COc1ccc2c(c1OC)C(=O)O[C@@H]2[C@H]1c2c(c(CC3CCN3C(=O)OC(C)(C)C)c3c(c2OC)OCO3)CCN1C(=O)OC(C)(C)C (stereo partly drawn)
[1]
  inhibition of growth at 10 µM: 13.8%
[2]
  inhibition of growth at 10 µM: 43.2%
[3]
  inhibition of growth at 10 µM: 12.9%
[4]
  inhibition of growth at 10 µM: < 5%
[5]
  inhibition of growth at 10 µM: < 5%
[6]
  inhibition of growth at 10 µM: < 5%

## COc1ccc2c(c1OC)C(=O)O[C@@H]2[C@H]1c2c(c(CC3CN(C(C)=O)C3)c3c(c2OC)OCO3)CCN1C
[7]
  IC50: > 20 µM
[8]
  IC50: > 20 µM
[9]
  IC50: > 20 µM

## COc1ccc2c(c1OC)C(=O)O[C@@H]2[C@H]1c2c(c(C3CCC3)c3c(c2OC)OCO3)CCN1C(=O)OC(C)(C)C
[1]
  inhibition of growth at 10 µM: 13.5%
[2]
  inhibition of growth at 10 µM: 40.4%
[3]
  inhibition of growth at 10 µM: < 5%
[4]
  inhibition of growth at 10 µM: < 5%
[5]
  inhibition of growth at 10 µM: < 5%
[6]
  inhibition of growth at 10 µM: < 5%

## CCCCc1c2c(c(OC)c3c1OCO3)[C@H]([C@H]1OC(=O)c3c1ccc(OC)c3OC)N(C(=O)OC(C)(C)C)CC2
[1]
  inhibition of growth at 10 µM: 10%
[2]
  inhibition of growth at 10 µM: 48.6%
[3]
  inhibition of growth at 10 µM: 11.4%
[4]
  inhibition of growth at 10 µM: < 5%
[5]
  inhibition of growth at 10 µM: < 5%
[6]
  inhibition of growth at 10 µM: < 5%
